Test results: ChEMBL document CHEMBL1122366, “Potential antiatherosclerotic agents. 3. Substituted benzoic and non benzoic acid analogues of cetaben” (1983)

Assays:
[1] = target: T1, Sterol O-acyltransferase 1 (Rattus norvegicus) (UniProt O70536); experiment: In vitro inhibition of acyl coenzyme A:cholesterol acyltransferase; set-up: concentration or dose not given beside the values; conditions: concentration not given here
T1 sequence (whole entry): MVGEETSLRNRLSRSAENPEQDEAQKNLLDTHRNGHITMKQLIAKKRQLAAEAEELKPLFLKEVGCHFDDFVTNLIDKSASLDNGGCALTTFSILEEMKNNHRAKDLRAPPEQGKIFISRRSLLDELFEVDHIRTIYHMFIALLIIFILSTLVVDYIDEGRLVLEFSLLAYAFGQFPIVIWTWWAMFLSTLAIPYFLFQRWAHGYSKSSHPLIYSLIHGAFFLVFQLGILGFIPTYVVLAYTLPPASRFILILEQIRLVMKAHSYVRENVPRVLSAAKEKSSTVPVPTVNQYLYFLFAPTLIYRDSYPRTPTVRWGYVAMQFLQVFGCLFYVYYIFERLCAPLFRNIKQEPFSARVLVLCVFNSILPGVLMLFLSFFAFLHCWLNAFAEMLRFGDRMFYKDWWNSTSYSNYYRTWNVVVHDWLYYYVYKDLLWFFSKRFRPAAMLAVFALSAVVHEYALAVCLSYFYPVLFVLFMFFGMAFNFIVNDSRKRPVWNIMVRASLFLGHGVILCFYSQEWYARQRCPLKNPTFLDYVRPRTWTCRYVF
How it was run: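 Enzyme fatty acyl-CoA:cholesterol acyltransferase (ACAT), assayed in vitro at a single drug concentration of 5.2 μg/mL. The value is the mean percent inhibition of enzyme activity.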

[2] = test system: Rattus norvegicus; experiment: In vivo triglyceride lowering activity when dosed at 0.03 % of the diet; format: functional
How it was run: (§1)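 Normal rats were dosed in the diet. Serum sterol and triglyceride levels were measured and expressed as the mean percent of control values. Significance versus control was reported at p < 0.05, 0.01 and 0.001.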

[3] = test system: Rattus norvegicus; experiment: In vivo sterol lowering activity at dose of 0.10 % of the diet; format: functional; how it was run: as §1
[4] = test system: Rattus norvegicus; experiment: In vivo triglyceride lowering activity when dosed as 0.01 % of the diet; format: functional; how it was run: as §1
[5] = test system: Rattus norvegicus; experiment: In vivo sterol lowering activity when dosed as 0.03 % of the diet; format: functional; how it was run: as §1
[6] = test system: Rattus norvegicus; experiment: In vivo triglyceride lowering activity dosed at 0.10 % of the diet.; format: functional; how it was run: as §1
[7] = test system: Rattus norvegicus; experiment: In vivo sterol lowering activity when dosed as 0.01 % of the diet; format: functional; how it was run: as §1

| Compound | inhibition [1] | serum triglyceride level, percent of control [2] | serum sterol level, percent of control [3] | serum triglyceride level, percent of control [4] | serum sterol level, percent of control [5] | serum triglyceride, percent of control [6] | serum sterol level, % of control [7] |
| --- | --- | --- | --- | --- | --- | --- | --- |
| CCCCCCCCCCCCCCCCNc1ccc(C(=O)SCC(O)CO)cc1 (stereo not given) | 3% | 83% | <82% | 106% | 92% | <64% | 93% |
| CCCCCCCCCCCCCCCCNc1ccc(C(=O)CS(C)(=O)=O)cc1 | 0% | 112% | 100% | 88% | 97% | 110% | 98% |
| CCCCCCCCCCCCCCCCNc1ccc(C(=O)OCC2CO2)cc1 (stereo not given) | 13% | <60% | <75% | <74% | <75% | <53% | 92% |
| CCCCCCCCCCCCCCCCNc1ccc(C(=O)OCCO)cc1 | 17% | <65% | <83% | <75% | 92% | <52% | 106% |
| CCCCCCCCCCCCCCCCNc1ccc(C(=O)O)cn1 | < 45% | 88% | 90% | 121% | <84% | 94% | 102% |
| CCCCCCCCCCCCCCCCNc1ccc(C(=O)OCC(=O)O)cc1 | 45% | 91% | <83% | 76% | 88% | <65% | 87% |
| CCCCCCCCCCCCCCCCNc1ccc(C(=O)NCC(=O)OCC)cc1 | 16% | 74% | 92% | 78% | 96% | <69% | 92% |
| CCCCCCCCCCCCCCCCNc1ccc(C(=O)NC(=O)c2ccccc2)cc1 | 0% | <66% | <75% | 76% | <80% | <58% | 91% |
| CCCCCCCCCCCCCCCCNc1ccc(C(=O)C(C)(C)C(=O)OCC)cc1 | 0% | <65% | 90% | 101% | 103% | 101% | 94% |
| CCCCCCCCCCCCCCCCNc1ccc(C(=O)CO)cc1 | 20% | 75% | <85% | 89% | 97% | <71% | 103% |
| CCCCCCCCCCCCCCCCNc1ccc(C(=O)NO)cc1 | 9% | 76% | 104% | 70% | 106% | 82% | 106% |
| CCCCCCCCCCCCCCCCNc1ccc(C(=O)OCC(CO)OC(C)=O)cc1 (stereo not given) | 28% | <71% | 86% | 90% | 85% | <47% | 118% |
| CCCCCCCCCCCCCCCCNc1ccc(C(=O)NS(C)(=O)=O)cc1 | 11% | <73% | <87% | 77% | <84% | <54% | 94% |
| CCCCCCCCCCCCCCCCNc1ccc(C(=O)NC(C)(C)C(=O)O)cc1 | 13% | 90% | 88% | 84% | 95% | 83% | 89% |
| CCCCCCCCCCCCCCCCNc1csc(C(=O)O)c1 | 70% | 103% | 98% | 112% | 101% | 79% | 98% |
| CCCCCCCCCCCCCCCCNC1CCC(C(=O)OC)CC1 (stereo not given) | < 37% | 88% | <71% | 78% | 92% | <63% | 99% |
| CCCCCCCCCCCCCCCCNc1ncc(C(=O)O)cn1 | < 21% | 94% | 114% | 89% | 108% | 93% | 108% |
| CCCCCCCCCCCCCCCCNc1ccc(C(=O)NS(=O)(=O)c2ccccc2)cc1 | < 22% | <55% | <67% | 86% | <84% | <36% | 88% |
| CCCCCCCCCCCCCCCCNc1ccc(C(=O)NS(=O)(=O)c2ccc([N+](=O)[O-])cc2)cc1 | < 43% | <79% | <82% | 92% | 94% | 108% | 105% |
| CCCCCCCCCCCCCCCCNc1ccc(SCC(=O)O)cc1 | < 22% | 110% | 93% | 72% | 97% | 100% | 92% |
